From ChEMBL document CHEMBL1799945, “Glucosyloxybenzyl eucomate derivatives from Vanda teres stimulate HaCaT cytochrome c oxidase” (J Nat Prod, 2011)
The source made the active and inactive calls. The rule behind the calls is not given here.

Tests used:
HaCaT [1] = experiment: Activation of mitochondrial cytochrome C oxidase in human HaCaT lysate at 50 uM using equine cardiac cytochrome C substrate by spectrophotometry
Summary of the method: (§1)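 Lysis in HEPES buffer (20 mM HEPES, 0.1% Triton, 1 mM EDTA). Lysates were Bradford-adjusted to 2 mg/mL. v0 was taken without substrate, then 50 μM reduced cytochrome c was added. Loss was read at 550 nm over 90 s. Slopes gave U/μg. Activity was expressed as % of the DMSO 0.1% control; n=3, mean ± SD, paired t test.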

HaCaT [2] = experiment: Activation of mitochondrial cytochrome C oxidase in human HaCaT lysate at 0.87 to 7 uM using equine cardiac cytochrome C substrate by spectrophotometry; summary of the method: as §1
HaCaT [3] = experiment: Induction of mitochondrial biogenesis in human HaCaT cells assessed as mitochondrial 16S rRNA level by qPCR; type: functional, cell-based
Summary of the method: (§2)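 HaCaT cells were treated as for the oxidase assay, but for 48 h. Lysis in Tris 10 mM/EDTA 1 mM/NaOAc 0.3 M/SDS 1%, then phenol DNA extraction. SYBR Green qPCR ran 45 cycles at 60 °C with calibration curves from serial DNA dilutions. Mitochondrial 16S or cox2 DNA was quantified relative to nuclear ucp-2 DNA and normalized to untreated cells; biogenesis was taken as a ratio >1. n=3, mean ± SD, paired t test.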

HaCaT [4] = experiment: Induction of mitochondrial biogenesis in human HaCaT cells assessed as ratio of mitochondrial COX2 to UCP2 gene quantity at 1.75 to 7 uM by qPCR; type: functional, cell-based; summary of the method: as §2
HaCaT [5] = experiment: Activation of mitochondrial cytochrome C oxidase in human HaCaT lysate at 0.81 uM using equine cardiac cytochrome C substrate by spectrophotometry; summary of the method: as §1
HaCaT [6] = experiment: Activation of mitochondrial cytochrome C oxidase in human HaCaT lysate using equine cardiac cytochrome C substrate by spectrophotometry relative to resveratrol

Activity (HaCaT [1])	Activity (HaCaT [2])	Activity (HaCaT [5])	fold change (FC) (HaCaT [6])	SMILES	Activity (HaCaT [3])	Activity (HaCaT [4])
138%				Oc1ccc(/C=C/c2cc(O)cc(O)c2)cc1		
	158%	Active	60	O=C(C[C@](O)(Cc1ccc(O)cc1)C(=O)OCc1ccc(O[C@@H]2O[C@H](CO)[C@@H](O)[C@H](O)[C@H]2O)cc1)OCc1ccc(O[C@@H]2O[C@H](CO)[C@@H](O)[C@H](O)[C@H]2O)cc1	inactive	inactive
	inactive			O=C(C[C@](O)(Cc1ccc(O)cc1)C(=O)O)OCc1ccc(O[C@@H]2O[C@H](CO)[C@@H](O)[C@H](O)[C@H]2O)cc1	inactive	inactive
		Active	60	O=C(O)C[C@](O)(Cc1ccc(O)cc1)C(=O)O	inactive	inactive
	inactive			O=C(/C=C/c1ccccc1)O[C@@H]1[C@@H](O)[C@H](O[C@@](CC(=O)OCc2ccc(O[C@@H]3O[C@H](CO)[C@@H](O)[C@H](O)[C@H]3O)cc2)(Cc2ccc(O)cc2)C(=O)OCc2ccc(O[C@@H]3O[C@H](CO)[C@@H](O)[C@H](O)[C@H]3O)cc2)O[C@H](CO)[C@H]1O		
